Results: PMC5677568 (Structure (London, England : 1993), 2017)
pKd: −log10 of the molar value.

What was measured:
Experiment in all cases: Isothermal titration calorimetry
Type in all cases: binding
Settings in all cases: read-out: Values shown are Kd
[1] = target: UEA-1
Outline: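 Commercial UEA-1 lectin was dialysed overnight into the ITC buffer, and lyophilised glycans were dissolved in the dialysate. Cell concentration was set by A280 with a calculated extinction coefficient. Titration used 16 injections of 2.45 μL (1 s duration, 180 s spacing) at 5 μCal reference power. Integrated peaks were fitted to a single-site model to give Kd and ΔH.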

[2] = target: RBC36
Outline: (§1)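 N-terminally His6-tagged VLR ectodomains were expressed in Hi5 insect cells or by transient transfection of 293S cells, then purified by Ni-NTA and Superdex75 size exclusion. Protein was dialysed overnight into the ITC buffer, and lyophilised glycans were dissolved in the dialysate. Cell concentration was set by A280 with calculated extinction coefficients. Titration used 16 injections of 2.45 μL (1 s each, 180 s apart) at 5 μCal reference power. The single-site fit gave Kd and ΔH.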

[3] = target: Tn4-22
Outline: as §1

[4] = target: O13
Outline: as §1

| SMILES | pKd [1] | pKd [2] | pKd [3] | pKd [4] |
| --- | --- | --- | --- | --- |
| C[C@@H]1O[C@@H](O[C@H]2[C@H](O[C@H]3[C@H](O)[C@@H](O)C(O)O[C@@H]3CO)O[C@H](CO)[C@H](O)[C@@H]2O)[C@@H](O)[C@H](O)[C@@H]1O (stereo partly drawn) [2′-fucosyllactose, 2′-fucosyllactose, Fucα1-2Galβ1-4Glc] | 4.90 | 4.24 | – | – |
| CC(=O)N[C@H]1C(O)O[C@H](CO)[C@@H](O[C@@H]2O[C@H](CO)[C@H](O)[C@H](O)[C@H]2O[C@@H]2O[C@@H](C)[C@@H](O)[C@@H](O)[C@@H]2O)[C@@H]1O (stereo partly drawn) [H-trisaccharide, blood group H-trisaccharide type II, Fucα1-2Galβ1-4GlcNAc] | 5.09 | 5.08 | 5.16 | 5.59 |
| CC(=O)N[C@H]1[C@H](O[C@H]2[C@@H](O)[C@@H](CO)O[C@@H](O[C@H]3[C@H](O)[C@@H](O)C(O)O[C@@H]3CO)[C@@H]2O)O[C@H](CO)[C@@H](O[C@@H]2O[C@H](CO)[C@H](O)[C@H](O)[C@H]2O)[C@@H]1O (stereo partly drawn) [LNnT, lacto-N-neotetraose, Galβ1-4GlcNAcβ1-3Galβ1-4Glc] | – | – | 4.79 | 3.80 |
| CC(=O)N[C@H]1C(O)O[C@H](CO)[C@@H](O[C@@H]2O[C@H](CO)[C@H](O)[C@H](O)[C@H]2O[C@@H]2O[C@@H](C)[C@@H](O)[C@@H](O)[C@@H]2O)[C@@H]1O[C@@H]1O[C@@H](C)[C@@H](O)[C@@H](O)[C@@H]1O (stereo partly drawn) [Lewis-Y, Lewis-Y antigen tetrasaccharide, Fucα1-2Galβ1-4(Fucα1-3)GlcNAc] | 4.70 | – | – | – |
